Legend:
Assay type in all cases: functional, cell-based
[1] = test system: ECa-109 cell line; assay: Antiproliferative activity against human EC109 cells assessed as decrease in cell viability after 48 hrs by MTT assay; conditions: ECa-109, 48 h
Summary of the method: (§1)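 Cells in exponential growth seeded at 3000 per well and allowed 24 h. Medium then replaced with fresh medium holding a range of compound concentrations, followed by 48 h incubation. Viability read by MTT at 570 nm. IC50 is the concentration giving 50% inhibition of proliferation, reported as mean ± SD of three independent experiments.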

[2] = test system: MKN-45; assay: Antiproliferative activity against human MKN45 cells assessed as decrease in cell viability after 48 hrs by MTT assay; conditions: MKN-45, 48 h; summary of the method: as §1
[3] = test system: NCI-H1650; assay: Antiproliferative activity against human NCI-H1650 cells assessed as decrease in cell viability after 48 hrs by MTT assay; conditions: NCI-H1650, 48 h; summary of the method: as §1
[4] = test system: MGC-803; assay: Antiproliferative activity against human MGC803 cells assessed as decrease in cell viability after 48 hrs by MTT assay; conditions: MGC-803, 48 h; summary of the method: as §1

CCCSc1nc(N2CCN(C)CC2)c2ncc(=O)n(Cc3cccs3)c2n1
IC50 [1]: 19.7 µM | IC50 [2]: 11.3 µM | IC50 [3]: > 64 µM | IC50 [4]: 16.4 µM

Cc1nc(N2CCN(C)CC2)c2ncc(=O)n(Cc3ccccc3)c2n1
IC50 [1]: 39 µM | IC50 [2]: > 64 µM | IC50 [3]: > 64 µM | IC50 [4]: > 64 µM

CCCSc1nc(NC2CC2)c2ncc(=O)n(Cc3ccccc3)c2n1
IC50 [1]: 29.7 µM | IC50 [2]: 23.3 µM | IC50 [3]: > 64 µM | IC50 [4]: 43.7 µM

CCCNc1nc(SCCC)nc2c1ncc(=O)n2Cc1ccccc1
IC50 [1]: > 64 µM | IC50 [2]: 39.2 µM | IC50 [3]: > 64 µM | IC50 [4]: > 64 µM

CCCSc1nc(Nc2ccccc2)c2ncc(=O)n(Cc3ccccc3)c2n1
IC50 [1]: 19 µM | IC50 [2]: 38.6 µM | IC50 [3]: > 64 µM | IC50 [4]: 36.6 µM

CCCSc1nc(Nc2ccccc2OC)c2ncc(=O)n(Cc3ccccc3)c2n1
IC50 [1]: > 64 µM | IC50 [2]: 14.7 µM | IC50 [3]: 51.8 µM | IC50 [4]: 19.4 µM

CCCSc1nc(NCC2CCCCC2)c2ncc(=O)n(Cc3ccccc3)c2n1
IC50 [1]: 36 µM | IC50 [2]: 21 µM | IC50 [3]: > 64 µM | IC50 [4]: 30.4 µM

CCCSc1nc(N2CCSCC2)c2ncc(=O)n(Cc3ccccc3)c2n1
IC50 [1]: > 64 µM | IC50 [2]: > 64 µM | IC50 [3]: 54.8 µM | IC50 [4]: 34.7 µM

CCCSc1nc(Nc2cc(OC)c(OC)c(OC)c2)c2ncc(=O)n(Cc3ccccc3)c2n1
IC50 [1]: 38.7 µM | IC50 [2]: 14.2 µM | IC50 [3]: 36.9 µM | IC50 [4]: 15 µM

Source: ChEMBL document CHEMBL4251558, “Synthesis and preliminary antiproliferative activity of new pteridin-7(8H)-one derivatives” (Eur J Med Chem, 2018)
